Results gathered from unrelated publications.
Observed: enzyme activity
Mode: inhibitor
INSR: Insulin receptor (INSR, Homo sapiens, UniProt P06213)
INSR phosphorylated: Insulin receptor, phosphorylated (INSR, Homo sapiens, UniProt P06213)

CCCOc1ccc(OC)c(F)c1C(=O)c1ccc(C(=O)N[C@@H]2CNC[C@H]2NC(=O)c2ccc3[nH]ncc3c2)cc1
remaining activity (INSR; 10 µM): 101%

Cn1c(=O)n(-c2ccc(C(C)(C)C#N)cc2)c2c3cc(-c4cnc5ccccc5c4)ccc3ncc21
remaining activity (INSR; 10 µM): 99%

CCN(CC)c1ccc(C2=NNC(=O)CC2C)cc1[N+](=O)[O-] (stereo not drawn)
remaining activity (INSR phosphorylated; 10 µM): 95%

Cc1[nH]c(/C=C2\C(=O)Nc3ccc(F)cc32)c(C)c1C(=O)N[C@H]1CCN(C(=O)N(C)C)C1
remaining activity (INSR; 1 µM): 87%

COc1cc(Cl)c(C(=O)N[C@@H](CN[C@H]2CC[C@@H](N)CC2)Cc2ccc(C#N)cc2)cc1-c1ccc(CN[C@H](C)c2ccc(C)cc2)o1
remaining activity (INSR phosphorylated; 1 µM): 100%

Oc1cccc(-c2nc(N3CCOCC3)c3oc4ncccc4c3n2)c1
remaining activity (INSR; 10 µM): 80%

COc1cc(Nc2cnc(C#N)c(O[C@H](C)CN(C)C)n2)ncc1-c1cnn(C)c1
remaining activity (INSR; radiometric; 10 µM): 84%

CC(C)(C)c1nc2c(s1)c1nc(N)ncc1c1ccc(NS(=O)(=O)c3c(F)cccc3F)c(F)c12
remaining activity (INSR; radiometric; 1 µM): 112%

Cc1cnc(NC2CCOCC2)nc1-n1cnc(C(=O)NC(CN)c2cc(F)cc(Cl)c2)c1 (stereo not drawn)
remaining activity (INSR; radiometric; 1 µM): 103%

O=C(Nc1cnn(-c2csc(C(=O)NC3COC3)c2)c1)Nc1ccccc1Cl
remaining activity (INSR; 5 µM): 98.4%

Cc1ccc(NC(=O)c2ccc(C)c(C(F)(F)F)c2)cc1C#Cc1nn(C2CCC(O)CC2)c2ncnc(N)c12 (stereo not drawn)
remaining activity (INSR phosphorylated; 10 µM): 89%

Nc1nc(Nc2ccccc2)sc1C(=O)c1c(F)cccc1F
remaining activity (INSR; 10 µM): 88%
